The text below walks through data of ChEMBL document CHEMBL4145455, “Design, synthesis and evaluation of novel phenyl propionamide derivatives as non-nucleoside hepatitis B virus inhibitors” (Eur J Med Chem, 2018).

Data set [1] concerns Hepatitis B virus. Nature of the data set: Antiviral activity against HBV infected in human HepG2(2.2.15) cells assessed as inhibition of viral DNA replication at 20 uM after 6 days by RT-PCR method relative to control. It is filed as functional. The following applies: HepG2 2.2.15, 144 h. The method, boiled down: (§1)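 HepG2 2.2.15 cells (stable HBV genome; DMEM, 10% FBS, G418 0.38 mg/mL) seeded 2×10^5/well, recovered 24 h, then compound in assay medium (single 20 or 4 μM, or dose series for IC50), medium changed every 2 days; after 6 days HBV DNA extracted and quantified by real-time PCR. Mean ± SD, ≥3 independent experiments in duplicate.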

Data set [2] in a line: Cytotoxicity against human HepG2(2.2.15) cells assessed as reduction in cell viability after 72 hrs by MTT assay. It is filed as cell-based. Put shortly: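 Confluent HepG2 2.2.15 cells exposed to graded compound concentrations for 72 h alongside untreated controls on each plate; viability by MTT uptake, absorbance 490 nm relative to untreated cells; CC50 = concentration killing 50% of cells. Three replicates.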
(In general: Tetrazolium assays rely on reduction of a dye to a coloured formazan, in cell work by metabolically active cells.)

Data set [3] concerns Hepatitis B virus. As to the kind of experiment: Antiviral activity against HBV assessed as inhibition of viral DNA replication. It is filed as functional, organism-based. Put shortly:
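HepG2 cells transiently transfected with wild-type HBV genome, or the rtL180M+rtM204V+rtT184L lamivudine/entecavir-resistant mutant, for 24 h, washed, then exposed in dose-dependent manner; after 72 h HBV DNA replicative intermediate extracted and quantified by real-time PCR. IC50 = concentration giving 50% inhibition of DNA replication; mean ± SD of at least three independent experiments, duplicate measurements.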

Data set [4] in a line: Selectivity index, ratio of CC50 for human HepG2(2.2.15) cells to IC50 for antiviral activity against HBV infected in human HepG2(2.2.15) cells assessed as inhibition of viral DNA replication. It is filed as toxicity, cell-based. The following applies: read-out: Ratio CC50/IC50. Put shortly:
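SI calculated as CC50 (72 h MTT, HepG2 2.2.15) divided by IC50 for inhibition of HBV DNA replication measured by real-time PCR.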

The subject of data set [5] is Hepatitis B virus. Nature of the data set: Antiviral activity against lamivudine/entecavir resistant HBV harboring reverse transcriptase L180M/M204V/T184L mutant infected in human […] after 72 hrs by RT-PCR method. The format is functional, organism-based. The method, boiled down:
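HepG2 cells (2×10^5 per well) were plated, incubated overnight, then transiently transfected for 24 h with a plasmid carrying the full HBV genome with rtL180M + rtM204V + rtT184L. Medium was discarded, cells washed with PBS, then treated across a dose range in fresh medium for 72 h. Intracellular HBV DNA replicative intermediate was quantified by real-time PCR. IC50 is 50% inhibition of DNA replication.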

Data set [6] addresses T1, Protein P (Duck hepatitis B virus (strain Germany/DHBV-3) (DHBV)) (UniProt P0C691).
T1 sequence (whole entry): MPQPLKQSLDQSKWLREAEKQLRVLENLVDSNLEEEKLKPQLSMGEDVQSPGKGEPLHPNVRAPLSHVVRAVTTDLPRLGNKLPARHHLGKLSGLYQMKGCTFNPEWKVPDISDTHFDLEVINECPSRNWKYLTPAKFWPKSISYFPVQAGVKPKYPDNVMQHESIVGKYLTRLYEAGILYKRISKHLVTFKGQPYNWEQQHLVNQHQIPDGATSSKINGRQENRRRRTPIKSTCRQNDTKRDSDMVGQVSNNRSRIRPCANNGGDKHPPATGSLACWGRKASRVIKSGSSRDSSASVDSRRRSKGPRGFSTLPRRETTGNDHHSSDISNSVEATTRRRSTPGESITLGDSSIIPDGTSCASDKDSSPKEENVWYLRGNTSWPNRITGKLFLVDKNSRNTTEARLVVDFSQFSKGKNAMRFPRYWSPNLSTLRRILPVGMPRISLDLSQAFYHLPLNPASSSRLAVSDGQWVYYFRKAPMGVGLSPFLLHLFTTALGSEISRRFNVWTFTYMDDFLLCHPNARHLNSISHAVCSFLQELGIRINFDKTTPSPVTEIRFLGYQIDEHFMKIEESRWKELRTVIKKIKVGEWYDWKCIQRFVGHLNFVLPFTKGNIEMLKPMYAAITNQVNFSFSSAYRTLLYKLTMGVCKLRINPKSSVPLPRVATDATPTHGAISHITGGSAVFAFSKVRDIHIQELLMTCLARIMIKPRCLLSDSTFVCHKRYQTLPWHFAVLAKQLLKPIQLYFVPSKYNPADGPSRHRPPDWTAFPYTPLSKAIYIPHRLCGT
Nature of the data set: (§2) Inhibition of DHBV reverse transcriptase polymerase activity expressed in reticulocyte system assessed as reduction in elongation of viral minus strand DNA in presence of [alpha32P]DNA. Put shortly:
(§3)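 DHBV polymerase expressed in vitro in reticulocyte lysate; reverse transcriptase activity followed as [α32P]-dNTP incorporation into viral minus-strand DNA, with or without increasing inhibitor concentrations.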

The next data set has as its target T2, Protein P (Duck hepatitis B virus (strain Germany/DHBV-3) (DHBV), UniProt P0C691).
T2 sequence (P0C691 whole entry): T1 sequence (whole entry)
The data set is described as §2. The method, boiled down:
as §3

For data set [7], the system named is Hepatitis B virus. Nature of the data set: Antiviral activity against lamivudine/entecavir resistant HBV harboring reverse transcriptase L180M/M204V/T184L mutant infected in human […] cells assessed as inhibition of viral DNA replication at 1 uM after 72 hrs by RT-PCR method relative to control. The format is functional. Put shortly: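 HepG2 cells (not 2.2.15) were transiently transfected for 24 h with a plasmid carrying the rtL180M + rtM204V + rtT184L mutant HBV genome, alongside wild-type. After a PBS wash, cells received a single concentration (1, 10 or 100 µM) in fresh medium for 72 h. HBV DNA replicative intermediate was measured by real-time PCR and compared with the wild-type group.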

The test system of data set [8] is Hepatitis B virus. Nature of the data set: Antiviral activity against HBV infected in human […] cells assessed as inhibition of viral DNA replication at 1 uM after 72 hrs by RT-PCR method relative to control. The format is functional. The method, boiled down: (§4)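 HepG2 cells (2×10^5/well) transfected overnight-plated, 24 h with plasmid carrying wild-type or rtL180M+rtM204V+rtT184L resistant HBV; after PBS wash, fresh medium with lamivudine 100 μM, entecavir 10 μM, or test compounds 1 μM (one at 10 μM) for 72 h; replicative intermediate HBV DNA measured by real-time PCR.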

In data set [9] the test system is Hepatitis B virus. Nature of the data set: Antiviral activity against HBV infected in human HepG2(2.2.15) cells assessed as inhibition of viral DNA replication after 6 days by RT-PCR method. The format is functional, organism-based. The following applies: HepG2 2.2.15, 144 h. Put shortly:
as §1

For data set [10], the system named is Hepatitis B virus. Nature of the data set: Antiviral activity against HBV infected in human HepG2(2.2.15) cells assessed as inhibition of intracellular viral pregenomic RNA expression at 1 uM after 6 days by TRIzol reagent based RT-PCR method relative to control. The format is functional. The settings on record: HepG2 2.2.15, 144 h. Put shortly:
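HepG2 2.2.15 cells at 6×10^5 per well treated 6 days at 1 μM; total cellular RNA extracted and intracellular HBV pgRNA quantified by real-time PCR.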

Data set [11] can be described thus: Selectivity index, ratio of CC50 for human HepG2(2.2.15) cells to IC50 for antiviral activity against lamivudine/entecavir resistant HBV harboring reverse transcriptase L180M/M204V/T184L mutant infected in human HepG2(2.2.15) cells. It is filed as toxicity, cell-based. The following applies: read-out: Ratio CC50/IC50. The method, boiled down:
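SI = CC50/IC50. CC50 comes from HepG2 2.2.15 cells grown to confluence and treated for 72 h, with MTT absorbance at 490 nm relative to untreated cells, in triplicate. IC50 comes from mutant-plasmid-transfected HepG2 cells treated for 72 h, with HBV DNA measured by real-time PCR.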

For data set [12], the system named is Hepatitis B virus. As to the kind of experiment: Antiviral activity against HBV infected in human […] cells assessed as inhibition of viral DNA replication at 100 uM after 72 hrs by RT-PCR method relative to control. The format is functional. Put shortly:
as §4

The test system of data set [13] is Hepatitis B virus. As to the kind of experiment: Antiviral activity against lamivudine/entecavir resistant HBV harboring reverse transcriptase L180M/M204V/T184L mutant infected in human HepG2 cells assessed as inhibition of viral DNA replication at 100 uM after 72 hrs by RT-PCR method relative to control. The following applies: HepG2, 72 h.

In general, inhibition refers to the share of the control response that was lost under treatment. The CC50 is the concentration at which the toxic effect on the cells reaches its halfway point. One may read the IC50 as the midpoint of a concentration-inhibition curve. On to `CC(=O)OC[C@H](Cc1ccccc1)NC(=O)[C@H](Cc1ccccc1)NC(=O)c1ccccc1`, for which the inhibition at 20 µM in the data set with Hepatitis B virus [1] was 60.6%. The CC50 at 72 h in data set [2] was > 100 µM. Also, in the data set with Hepatitis B virus [3], the IC50 came out at 11.2 µM.

As a reminder, the EC50 is the midpoint of the concentration-response curve. Regarding `Cc1cccc(/C(Br)=C(/NC(=O)c2ccccc2)C(=O)N[C@H](CO)Cc2ccccc2)c1`, the selectivity ratio is > 217 in [4] and > 130 in data set [11]. Moreover, the IC50 in the data set with Hepatitis B virus [5] was 0.77 µM; in the data set with Hepatitis B virus [9], 0.46 µM. Further, in data set [6], the inhibition entry is “Dose-dependent effect”. For the same molecule, at Protein P, the EC50 came to 34.2 µM. In addition, the inhibition at 20 µM with Hepatitis B virus [1] amounted to 87.6%. Moreover, the inhibition at 1 µM in the data set on Hepatitis B virus [7] is 65.9%; with Hepatitis B virus [8], 61.4%; with Hepatitis B virus [10], 49.4%. Besides, the CC50 at 72 h in data set [2] was > 100 µM.

For the molecule `Nc1ccn([C@@H]2CS[C@H](CO)O2)c(=O)n1` [LAMIVUDINE], the selectivity ratio was > 1000 in [4] and < 1 in [11]. Also, the values for the IC50 with Hepatitis B virus [5] and in the data set on Hepatitis B virus [9] were > 100 µM and < 0.1 µM, respectively. Moreover, in the data set on Hepatitis B virus [1], the inhibition at 20 µM was 92.7%. The inhibition at 100 µM in the data set on Hepatitis B virus [12] was found to be 94.3%; in the data set with Hepatitis B virus [13], 19.4%. The CC50 at 72 h in data set [2] is > 100 µM. The inhibition at 1 µM in the data set on Hepatitis B virus [10] worked out at 0.81%.
